# Screening results (PubChem BioAssay)
# Shown are actives, neighbours in structure and some others; about 3% of the full set was active somewhere.
# NSD2 HMT inh: inhibitors of human histone methyltransferase NSD2 | inhibition, % at 12.5 µM | hit rate 0.54% among 310,000 | O96028 | NSD2 peptide methylation, AlphaScreen, 120 min; in the data active = inhibition above about 50%
# esBAF inh: SWI/SNF esBAF complex inhibition; mouse ES cells, Bmi1-luciferase knock-in reporter, 24 h; 100% = twice the neutral-well signal; reporter increase, % at 12.5 µM; hit rate 2% among 350,000; AID 602393; in the data active = activation above about 40%; inconclusive = no clear call, values can overlap the other calls;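 also: 0% = median of the plate's neutral control wells and 100% = double that signal; a rise in the Bmi1 reporter signal indicates esBAF inhibition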
# CASP6 VEID inh: blocks human caspase-6 cleavage activity; P55212; purified caspase-6, Z-VEID-R110 cleavage fluorescence; inhibition, % at 12.5 µM; hit rate 0.53% among 350,000; AID 686996;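 active = mean inhibition across replicates at least about 35%, with every replicate also reaching that limit, limit read from the data; inconclusive = only one of the two criteria met; inactive = neither criterion met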;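 also: 0% = median of neutral control wells and 100% = no fluorescence left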
# Target sequence (P55212 24-179 limits assumed): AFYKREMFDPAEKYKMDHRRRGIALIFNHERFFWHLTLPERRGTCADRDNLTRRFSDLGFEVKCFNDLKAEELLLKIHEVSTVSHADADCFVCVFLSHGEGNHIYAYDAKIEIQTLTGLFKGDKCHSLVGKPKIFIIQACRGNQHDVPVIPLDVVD
# Target sequence (P55212 194-293 limits assumed): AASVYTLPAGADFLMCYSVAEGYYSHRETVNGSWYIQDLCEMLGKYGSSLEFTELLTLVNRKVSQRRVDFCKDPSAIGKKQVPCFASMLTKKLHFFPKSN
# MITF TRPM1 HTS: activators of MITF-driven TRPM1 promoter activity in SK-MEL-5 cells | SK-MEL-5 TRPM1-promoter luciferase, 24 h; % of positive control, neutral wells = 0 | activation, % at 12.5 µM | hit rate 0.75% among 300,000 | AID 588334;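 active = mean activation of at least 80% with every replicate also reaching 80%; inconclusive = mean reaches 80% but some replicate falls short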;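 also: 0% = neutral control wells and 100% = parthenolide positive control wells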
# XiGFP reactiv: activators of X-chromosome reactivation in mouse fibroblasts. XiGFP mouse fibroblasts, % GFP-positive cells imaging, 3 d; cells co-treated with 5-aza-dC sensitizer; scaled so ellipticine positive control = 100%. activation, % at 7.58 µM. hit rate 0.055% among 360,000;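 active = mean normalized replicate activation at least 10% and every replicate at or above 10%; inconclusive = only one of the two criteria met; inactive = mean below 10% and not all replicates reach 10%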;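 also: 0% = median of on-plate neutral control wells and 100% = ellipticine 6 µM median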
#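 System: 68-5-11 XiGFP fibroblast line | Buffer or medium: DMEM containing 5-aza-dC | Compound: Single point | Times: Compounds 3 days, fix/stain 15 min at room temperature | Benchmarks: Positive control ellipticine, 6 µM final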
# Wnt act: Wnt/beta-catenin pathway activation. Wnt/beta-catenin reporter cell assay, activator, plate reader. activation, % at 9.35 µM. hit rate 1.2% among 300,000. AID 743398; in the data active = activation above about 30%, passing the limit was not always enough; inconclusive = no clear call, values can overlap the other calls;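 also: 0% = neutral control wells and 100% = positive control wells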
# * marks the source's active call; other numbers are inactive results; ? = inconclusive; / = not tested or not shown.
SMILES,NSD2 HMT inh,esBAF inh,CASP6 VEID inh,MITF TRPM1 HTS,XiGFP reactiv,Wnt act
CCCn1cc(SCC(=O)Nc2nnc(C)s2)c2ccccc21,/,1,-1,-5,0,1
C[C@H]1CN([C@@H](C)CO)C(=O)c2cc(NC(=O)Nc3ccccc3)ccc2O[C@@H]1CN(C)Cc1ccc(Oc2ccccc2)cc1,/,5,0,/,0,/
COc1ccc(NC(=O)C2C(c3ccc4c(c3)OCO4)=Nc3ccccc3N2C(C)=O)cc1 (configuration not stated),/,/,3,/,0,35*
O=C(C1CCCC1)N1CC(=O)N2[C@H](CO)[C@H](c3ccc(-c4cccnc4)cc3)[C@H]2C1,/,/,2,/,0,/
O=C(NNC(=S)NC(=O)c1ccccc1)c1ccc(O)cc1,2,2,1,-4,0,0
CCc1sc(N2C(=O)C3C4CCC(C4=C(C)C)C3C2=O)nc1-c1ccccc1 (configuration not stated),-1,54*,/,-4,/,/
O=C1c2ccccc2C(=O)c2[nH]c(=O)[nH]c21,35,-68,83*,-99,0,1
O=C(Nc1cccc(F)c1)c1ccc(-c2ccccc2C(F)(F)F)o1,/,/,3,/,0,16
O=C(Cc1cccs1)NCc1ccc(Cl)cc1Cl,-2,66*,-3,/,0,27
N#C/C(=C\N1CCOCC1)c1ccccc1,-1,/,/,6,/,-3
CS(=O)(=O)Nc1ccc2c(c1)[C@@H]1C[C@@H](CC(=O)NCc3ccc(Cl)cc3)O[C@H](CO)[C@@H]1O2,/,-2,-1,/,1,/
Cc1cccnc1Nc1nc(-c2ccc(F)cc2)cs1,1,?,-2,/,0,-4
COc1ccc2nc3oc(C(=O)N4CC(C)CC(C)C4)cc3cc2c1 (configuration not stated),-4,24,/,38,/,/
O=C(OCC(=O)c1cccc2ccccc12)c1ccc(CO)cc1,1,/,2,137*,0,9
Cc1ccc(NC(=O)Nc2cccs2)cc1,-2,36,/,60,/,/
c1ccc(-c2noc(C3CCCCC3)n2)nc1,-5,1,/,72,/,36*
CC(C)C(NC(=O)OCc1ccccc1)C(=O)O (configuration not stated),-1,-10,/,6,/,4
Cc1ccc(C)c(N2N=C(C(=O)OCc3nnc(-c4ccccc4Br)o3)CCC2=O)c1,0,5,61*,/,0,1
CC(C)Cc1nnc(NC(=O)Nc2ccccc2)s1,-2,53*,0,96*,0,38*
COc1ccc(C(=O)OCC(=O)c2ccc[nH]2)cc1,19,51*,4,76,0,26
COCc1cc(C)nc2sc(C(=O)Nc3cccc(OC)c3)c(N)c12,-13,67*,-1,/,0,-2
COc1ccc(NC(=O)c2cc3ccccc3cc2O)cc1,2,?,2,79,0,35*
COc1ccc(-c2nc(C3CCCCC3)no2)cc1OC,-5,60*,1,106*,/,-2
CC(=O)N1CCN(c2ccc(N)cc2)CC1,/,4,36*,4,0,0
O=C(Nc1ccc(F)cc1)c1ccc2c(=O)n3c(nc2c1)CCCCC3,/,57*,0,68,0,17
SMILES,NSD2 HMT inh,esBAF inh,CASP6 VEID inh,MITF TRPM1 HTS,XiGFP reactiv,Wnt act
O=C(COc1ccc(Br)cc1Br)NC(=O)NC1CCCC1,-1,/,0,104*,0,12
CN(C)c1ccnc(Oc2ccc(Cl)cc2)c1C#N,-3,28,4,49,/,14
CS(=O)(=O)c1ccc(-c2sc3ccccc3c2C(=O)N2CCN(c3ccc(F)cc3)CC2)cc1,/,34,0,94*,-1,45*
CC(C)(C)c1ccc(C(=O)c2c[nH]c(C(=O)NCc3cccnc3)c2)cc1,0,55*,/,/,/,/
O=C(Nc1ccccc1)N(O)c1ccc(Cl)cc1,-6,68*,/,32,/,/
O=S(=O)(c1ccc(F)cc1)N1CCCCN2[C@H](CO)[C@H](c3ccc(C#CC4CC4)cc3)[C@H]2C1,/,1,0,/,0,/
